Laboratory results as given in ChEMBL document CHEMBL4823251, “Structure-Based Exploration of Selectivity for ATM Inhibitors in Huntington's Disease” (J Med Chem, 2021).
≈ marks a conversion by molar mass, not a printed value.

How the values were obtained:
[1] = Kinetic solubility of the compound in pH 7.4 PBS buffer incubated for 2 hrs using orbital shaker by LC-UV mass spectrometry; type: physicochemical; settings: read-out: Kinetic_solubility
Outline: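 Shaken on an orbital shaker for 2 h at room temperature, then filtered. Filtrate analysed by LC-UV with MS confirmation, calibrated against 200 μM and 10 μM DMSO dilutions.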

[2] = target: T1, Serine-protein kinase ATM (Homo sapiens, UniProt Q13315); test: Inhibition of full length recombinant FLAG-tagged human ATM assessed as decrease in p53 S15 phosphorylation using full length myc-tagged p53 as substrate incubated for 30 mins in presence of ATP by ELISA
T1 sequence (Q13315 whole entry): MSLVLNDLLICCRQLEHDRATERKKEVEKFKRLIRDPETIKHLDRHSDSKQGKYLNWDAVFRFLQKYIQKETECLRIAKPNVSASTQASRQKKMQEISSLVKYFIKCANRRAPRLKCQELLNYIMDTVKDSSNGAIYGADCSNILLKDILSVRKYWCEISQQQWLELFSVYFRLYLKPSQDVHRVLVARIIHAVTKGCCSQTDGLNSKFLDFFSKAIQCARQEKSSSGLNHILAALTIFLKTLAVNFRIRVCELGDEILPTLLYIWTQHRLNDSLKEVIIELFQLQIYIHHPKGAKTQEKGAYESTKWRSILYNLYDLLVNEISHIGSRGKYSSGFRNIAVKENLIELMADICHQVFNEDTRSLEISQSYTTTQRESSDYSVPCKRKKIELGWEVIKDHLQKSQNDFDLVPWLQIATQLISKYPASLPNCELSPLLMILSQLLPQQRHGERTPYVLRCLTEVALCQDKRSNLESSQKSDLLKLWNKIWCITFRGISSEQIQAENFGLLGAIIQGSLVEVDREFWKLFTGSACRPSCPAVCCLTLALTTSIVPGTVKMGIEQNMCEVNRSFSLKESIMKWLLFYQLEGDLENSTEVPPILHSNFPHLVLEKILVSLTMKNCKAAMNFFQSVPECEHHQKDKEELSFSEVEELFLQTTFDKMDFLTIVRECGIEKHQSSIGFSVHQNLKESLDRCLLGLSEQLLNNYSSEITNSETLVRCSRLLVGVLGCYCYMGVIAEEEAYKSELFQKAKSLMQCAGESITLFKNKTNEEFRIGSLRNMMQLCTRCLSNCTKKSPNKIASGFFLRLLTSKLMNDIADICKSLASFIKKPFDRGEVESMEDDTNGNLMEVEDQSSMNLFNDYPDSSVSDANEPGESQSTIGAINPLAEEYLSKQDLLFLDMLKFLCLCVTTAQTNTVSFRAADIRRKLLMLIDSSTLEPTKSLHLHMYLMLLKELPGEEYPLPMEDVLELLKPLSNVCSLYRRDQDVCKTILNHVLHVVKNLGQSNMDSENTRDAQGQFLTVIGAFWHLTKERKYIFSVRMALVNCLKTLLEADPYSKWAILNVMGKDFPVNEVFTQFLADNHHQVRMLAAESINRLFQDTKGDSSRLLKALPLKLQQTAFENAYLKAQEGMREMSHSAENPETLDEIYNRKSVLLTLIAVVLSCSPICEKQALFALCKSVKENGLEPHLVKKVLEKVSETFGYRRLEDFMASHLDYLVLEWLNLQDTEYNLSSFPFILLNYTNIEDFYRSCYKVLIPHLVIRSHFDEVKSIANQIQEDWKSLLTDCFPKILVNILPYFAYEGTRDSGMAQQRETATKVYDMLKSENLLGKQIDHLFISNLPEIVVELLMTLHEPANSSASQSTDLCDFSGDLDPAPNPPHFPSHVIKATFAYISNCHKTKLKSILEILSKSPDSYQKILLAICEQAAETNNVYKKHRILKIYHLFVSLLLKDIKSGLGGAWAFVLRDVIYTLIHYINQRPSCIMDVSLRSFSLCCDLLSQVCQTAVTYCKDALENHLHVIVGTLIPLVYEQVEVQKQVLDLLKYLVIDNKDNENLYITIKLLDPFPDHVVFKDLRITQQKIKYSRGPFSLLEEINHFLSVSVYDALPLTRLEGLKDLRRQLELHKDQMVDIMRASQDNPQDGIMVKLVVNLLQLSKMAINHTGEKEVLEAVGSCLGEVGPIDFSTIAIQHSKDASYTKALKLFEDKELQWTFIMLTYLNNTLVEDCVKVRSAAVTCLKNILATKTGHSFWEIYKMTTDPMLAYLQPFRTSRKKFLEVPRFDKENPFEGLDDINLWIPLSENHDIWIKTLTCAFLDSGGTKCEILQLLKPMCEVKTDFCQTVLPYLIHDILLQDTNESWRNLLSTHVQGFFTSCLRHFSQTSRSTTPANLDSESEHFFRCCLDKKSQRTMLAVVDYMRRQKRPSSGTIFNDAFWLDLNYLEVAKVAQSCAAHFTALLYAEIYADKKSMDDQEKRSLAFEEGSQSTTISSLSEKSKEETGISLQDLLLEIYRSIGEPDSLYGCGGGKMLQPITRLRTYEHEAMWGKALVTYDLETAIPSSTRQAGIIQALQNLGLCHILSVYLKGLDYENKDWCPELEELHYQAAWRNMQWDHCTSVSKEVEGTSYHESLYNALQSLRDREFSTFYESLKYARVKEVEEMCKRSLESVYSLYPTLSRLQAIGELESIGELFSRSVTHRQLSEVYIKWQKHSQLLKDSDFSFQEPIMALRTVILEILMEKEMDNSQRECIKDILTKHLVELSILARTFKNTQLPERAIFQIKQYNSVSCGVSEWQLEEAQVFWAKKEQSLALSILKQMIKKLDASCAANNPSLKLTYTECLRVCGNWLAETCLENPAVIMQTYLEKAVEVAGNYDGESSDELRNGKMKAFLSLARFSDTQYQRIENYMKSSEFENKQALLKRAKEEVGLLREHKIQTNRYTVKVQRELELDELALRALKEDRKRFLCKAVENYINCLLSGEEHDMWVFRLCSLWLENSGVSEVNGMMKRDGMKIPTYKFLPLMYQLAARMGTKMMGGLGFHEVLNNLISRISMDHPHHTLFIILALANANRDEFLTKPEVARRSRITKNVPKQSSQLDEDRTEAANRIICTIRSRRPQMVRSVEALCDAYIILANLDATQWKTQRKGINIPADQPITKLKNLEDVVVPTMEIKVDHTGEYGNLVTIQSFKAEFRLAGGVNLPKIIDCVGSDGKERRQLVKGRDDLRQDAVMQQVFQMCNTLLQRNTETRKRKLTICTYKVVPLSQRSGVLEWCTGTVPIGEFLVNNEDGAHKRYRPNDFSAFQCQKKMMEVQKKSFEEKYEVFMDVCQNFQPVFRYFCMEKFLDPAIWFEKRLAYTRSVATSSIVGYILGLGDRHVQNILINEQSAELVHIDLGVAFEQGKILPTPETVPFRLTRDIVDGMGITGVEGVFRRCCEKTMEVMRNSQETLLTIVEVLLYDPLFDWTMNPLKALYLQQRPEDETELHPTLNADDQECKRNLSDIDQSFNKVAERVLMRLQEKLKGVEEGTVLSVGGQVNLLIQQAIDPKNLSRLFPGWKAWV
Outline: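 Buffer was 25 mM HEPES pH 7.5 with MgCl₂, MnCl₂, Brij-35, glycerol, BSA and DTT (0.1% DMSO); reaction ran 30 min at 20 °C and was stopped with 70 mM EDTA. Product captured on anti-myc-coated plates and detected with anti-p53 pS15, HRP secondary and TMB, absorbance at 450 nm.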

[3] = target: T1, Serine-protein kinase ATM; test: Inhibition of ATM in human U2OS cells assessed as reduction in etoposide-stimulated KAP1 phosphorylation incubated for 60 mins by immunoreactivity assay; type: cell-based
Outline: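 U2OS cells plated overnight at 6k cells/well (37 °C, 5% CO₂), then treated with compound titrations (0.3% DMSO) plus 100 μM etoposide for 60 min. Cells fixed in cold methanol and stained for phospho-KAP1 and total KAP1 using IRDye secondaries on a LI-COR Odyssey. IC50 is the mean of at least two experiments.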

Homo sapiens = species: Homo sapiens; test: Selectivity ratio of Ki for full length recombinant GST-tagged VPS34 expressed in baculovirus expression system using PI/PS as substrate incubated for 60 mins in presence of ATP at Km concentration by luminescence assay to Ki for full length recombinant FLAG-tagged human ATM assessed as decrease in p53 S15 phosphorylation using full length myc-tagged p53 as substrate incubated for 30 mins in presence of ATP by ELISA
Outline: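 ADP-Glo luminescence read-out. ATM reaction: 0.75 nM enzyme, 25 nM myc-p53, 10 μM ATP, 30 min at 20 °C, p53 S15 phosphorylation by ELISA. Ki values are means of at least two experiments.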

[4] = target: Phosphatidylinositol 3-kinase catalytic subunit type 3 (Homo sapiens, UniProt Q8NEB9); test: Inhibition of full length recombinant GST-tagged human VPS34 expressed in baculovirus expression system using PI/PS as substrate incubated for 60 mins in presence of ATP at Km concentration by luminescence assay
Chain of Phosphatidylinositol 3-kinase catalytic subunit type 3 (Q8NEB9 whole entry): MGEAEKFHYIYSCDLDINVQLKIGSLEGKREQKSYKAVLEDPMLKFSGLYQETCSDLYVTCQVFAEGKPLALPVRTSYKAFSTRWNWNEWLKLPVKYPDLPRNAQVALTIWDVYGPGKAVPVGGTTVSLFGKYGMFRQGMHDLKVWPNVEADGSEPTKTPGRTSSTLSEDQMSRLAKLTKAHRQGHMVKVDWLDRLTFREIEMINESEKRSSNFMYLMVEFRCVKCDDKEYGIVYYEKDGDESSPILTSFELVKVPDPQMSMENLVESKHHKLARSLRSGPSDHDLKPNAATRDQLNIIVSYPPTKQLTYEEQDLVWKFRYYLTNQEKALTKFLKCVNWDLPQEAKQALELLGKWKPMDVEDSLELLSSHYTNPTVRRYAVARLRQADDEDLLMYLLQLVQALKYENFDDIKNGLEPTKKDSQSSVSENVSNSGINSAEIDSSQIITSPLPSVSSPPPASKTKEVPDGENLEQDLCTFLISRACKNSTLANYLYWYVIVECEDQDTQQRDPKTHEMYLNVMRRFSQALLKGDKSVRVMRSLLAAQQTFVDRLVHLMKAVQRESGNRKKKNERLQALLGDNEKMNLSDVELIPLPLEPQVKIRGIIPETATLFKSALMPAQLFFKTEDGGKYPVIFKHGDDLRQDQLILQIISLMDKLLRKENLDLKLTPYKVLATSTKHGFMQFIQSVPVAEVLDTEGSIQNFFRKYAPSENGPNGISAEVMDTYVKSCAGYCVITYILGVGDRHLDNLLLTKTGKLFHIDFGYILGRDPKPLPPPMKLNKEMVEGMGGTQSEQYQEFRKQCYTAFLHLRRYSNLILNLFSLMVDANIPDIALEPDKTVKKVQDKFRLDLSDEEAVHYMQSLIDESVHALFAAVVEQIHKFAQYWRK

[5] = target: DNA-dependent protein kinase catalytic subunit (Homo sapiens, UniProt P78527); test: Inhibition of DNA-PK isolated from human HeLa nuclear extract using full length His-tagged p53 as substrate measured after 75 mins in presence of ATP by HTRF assay; type: subcellular, Nucleus
Outline: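 Buffer was 50 mM HEPES pH 7.5, 5 mM MgCl₂, 0.01% Brij35, 1 mM DTT and 1 μg/mL sheared calf thymus DNA; reaction ran 75 min at 20 °C. Stopped with d2-anti-6HIS and cryptate anti-phospho-p53 antibodies in KF/EDTA buffer. Read at 665/620 nm after 7 h.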

[6] = target: Serine/threonine-protein kinase ATR (Homo sapiens, UniProt Q13535); test: Inhibition of ATR in human HT-29 cells assessed as reduction in CHK1 phosphorylation incubated for 4 hrs; type: cell-based
Outline: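 HT29 cells seeded at 25k/well overnight, then treated with compound titrations (0.3% DMSO) plus 10 μM gemcitabine for 4 h. Cells fixed in paraformaldehyde, permeabilized with Triton-X, and stained for phospho-Chk1 and total Chk1 using LI-COR IRDye detection. Ratio normalized to DMSO and 30 μM AZ-20 controls. IC50 is the mean of at least two experiments.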

[7] = Intrinsic clearance in C57Bl/6 mouse pooled liver microsomes at 1 uM measured up to 40 mins in presence of NADPH by LC-MS/MS analysis; type: ADME, Microsome; settings: read-out: CLH
Outline: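 Reaction started with 1 mM NADPH. Sampled at 0, 5, 10, 20 and 40 min, quenched in acetonitrile with internal standard, and analysed by LC–MS/MS.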

[8] = Effective efflux ratio of apparent permeability across basolateral to apical over apical to basolateral side in MDCK-MDR1 cells assessed as efflux ratio after 1 hr by LC-MS/MS analysis; type: ADME, cell-based, Canis lupus familiaris; settings: dog, mdck-mdr1, 1 h
Outline: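 MDCKII MDR1 and wild-type cells seeded at 2 × 10⁵ cells/well in Transwells, cultured 3 days. Test compounds 10 μM in HBSS with 25 mM HEPES pH 7.4, dosed apical or basolateral in duplicate, 1 h at 37 °C. Lucifer yellow monolayer check, wells above 100 nm/s rejected. LC–MS/MS read-out. ER = Papp B>A/A>B. EER = MDR1 ER over wild-type ER.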

[9] = Apparent permeability across apical to basolateral side in MDCK-MDR1 cells after 1 hr by LC-MS/MS analysis; type: ADME, cell-based, Canis lupus familiaris; settings: dog
Outline: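 MDCKII-MDR1 and wild-type cells seeded at 2 × 10⁵ cells/well on Transwells and cultured 3 days. Test compound at 10 μM in HBSS with 25 mM HEPES, pH 7.4, added apical or basolateral in duplicate. Lucifer yellow used as integrity check; wells above 100 nm/s rejected. Sampled after 1 h at 37 °C and quantified by LC–MS/MS. Papp taken from the apical-to-basal direction.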

| SMILES | solubility kinetic at 2 h [1] [µg/mL] | Ki [2] [nM] | IC50 [3] [µM] | Ratio Ki (Homo sapiens) | Ki [4] [nM] | Ki [5] [nM] | IC50 [6] [µM] | CLint scaled at 1 µM [7] [mL/min/kg] | Ratio [8] | Papp A→B at 1 h [9] [×10⁻⁶ cm/s] |
| --- | --- | --- | --- | --- | --- | --- | --- | --- | --- | --- |
| COc1ccc2c(c1)Cc1cccc(-c3cc(=O)cc(N4CCOCC4)[nH]3)c1S2 | 3 (≈ 7.38 µM) | 110 | > 30 | – | – | – | – | – | – | – |
| COc1ccc2c(c1)Cc1cccc(-c3cc(N4CCOCC4)[nH]c(=O)c3)c1S2 | – | > 1000 | > 30 | – | – | – | – | – | – | – |
| C[C@@H]1CN(c2cc(=O)[nH]c(N3CCCCC[C@@H]3Cc3ccccc3)n2)CCO1 | 11 (≈ 28.8 µM) | 1 | – | 840 | 840 | – | – | – | – | – |
| O=c1cc(N2CCOCC2)nc(N2C[C@@H]3C[C@@H]3[C@@H]2Cc2ccccc2)[nH]1 | < 2 | 0.6 | – | 8 | 5 | – | – | – | – | – |
| C[C@@H]1CN(c2cc(N3C[C@@H]4C[C@@H]4[C@@H]3Cc3ccccc3)[nH]c(=O)c2)CCO1 | 23 (≈ 62.9 µM) | – | – | – | 750 | 7 | 13 | – | – | – |
| CO[C@@H]1CCN(c2cc(N3CCOCC3)cc(=O)[nH]2)[C@H]1Cc1ccccc1 | 72 (≈ 195 µM) | 23 | 3.5 | – | – | – | – | < 65 | 12 | 31.9 |
| O=c1cc(N2CCOCC2)cc(N2CCC(Cc3ccccc3)C2)[nH]1 (configuration not stated) | 5 (≈ 14.7 µM) | > 1200 | > 30 | – | – | – | – | – | – | – |
| O=c1cc(N2CCOCC2)cc(N2C[C@@H]3C[C@@H]3[C@@H]2Cc2ccccc2)[nH]1 | 52 (≈ 148 µM) | 0.3 | 0.15 | 13 | 4 | – | – | 177 | 2.9 | 81.2 |
| COc1ccc2c(c1)Cc1cccc(-c3cc(N4CCOCC4)cc(=O)n3C)c1S2 | 10 (≈ 23.8 µM) | > 1200 | > 30 | > 1 | 910 | – | – | – | – | – |
| Oc1cc(N2CCOCC2)nc(N2CCC[C@@H]2Cc2ccccc2)n1 | 34 (≈ 99.9 µM) | 1 | 0.5 | 16 | 16 | – | – | 261 | 4.5 | 77.5 |
| C[C@@H]1CN(c2cc(=O)[nH]c(N3C[C@H]4C[C@H]4[C@@H]3Cc3ccccc3)n2)CCO1 | 48 (≈ 131 µM) | 2 | – | 490 | 880 | – | – | – | – | – |
| C[C@@H]1CN(c2cc(=O)[nH]c(N3C[C@@H]4C[C@@H]4[C@@H]3Cc3ccccc3)n2)CCO1 | < 2 | 0.9 | – | 1700 | 1500 | – | – | – | – | – |
| COc1ccc2c(c1)Cc1cccc(-c3nc(O)cc(N4CCOCC4)n3)c1S2 | 2 (≈ 4.91 µM) | > 1600 | > 30 | – | > 5000 | – | – | – | – | – |
| O=c1cc(N2CCOCC2)cc(N2CCCC[C@@H]2Cc2ccccc2)[nH]1 | 59 (≈ 167 µM) | – | – | – | 170 | – | 8 | – | – | – |
| Oc1cc(N2CCC[C@@H]2Cc2ccccc2)nc(N2CCOCC2)n1 | 59 (≈ 173 µM) | 87 | > 30 | 3 | 270 | – | – | – | – | – |
